According to ChEMBL document CHEMBL1122813, “Synthesis and antibacterial activity of 2-[(methoxycarbonyl)methylene]cephalosporins” (1984):
In brackets after ≈: the same amount, converted by molar mass.

Key:
Enterobacter cloacae [1] = experiment: In vitro antibacterial activity against Enterobacter cloacae strain 9656; assay type: functional
In short: (§1)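 MIC by serial twofold dilution of compound in Mueller-Hinton agar. The agar surface or broth was inoculated with a suitably diluted 18-24-h broth culture, then incubated at 37 °C for 17 h. MIC was read as the lowest concentration inhibiting visible growth.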

Enterobacter cloacae [2] = experiment: In vitro antibacterial activity against Enterobacter cloacae strain 9659; assay type: functional; in short: as §1
Escherichia coli [3] = experiment: In vitro antibacterial activity against Escherichia coli strain 15119; assay type: functional; in short: as §1
Escherichia coli [4] = experiment: In vitro antibacterial activity against Escherichia coli strain 20341; assay type: functional; in short: as §1
Klebsiella pneumoniae [5] = experiment: In vitro antibacterial activity against Klebsiella pneumoniae strain 15130; assay type: functional; in short: as §1
Klebsiella pneumoniae [6] = experiment: In vitro antibacterial activity against Klebsiella pneumoniae strain 20468; assay type: functional; in short: as §1
Morganella morganii = experiment: In vitro antibacterial activity against Morganella morganii strain 15153; assay type: functional; in short: as §1
Proteus mirabilis [7] = experiment: In vitro antibacterial activity against Proteus mirabilis strain 9716; assay type: functional; in short: as §1
Proteus mirabilis [8] = experiment: In vitro antibacterial activity against Proteus mirabilis strain 9900; assay type: functional; in short: as §1
Providencia rettgeri [9] = experiment: In vitro antibacterial activity against Providencia rettgeri strain 21203; assay type: functional; in short: as §1
Serratia marcescens = experiment: In vitro antibacterial activity against Serratia marcescens strain 20019; assay type: functional; in short: as §1
Staphylococcus aureus [10] = experiment: In vitro antibacterial activity against Staphylococcus aureus strain 9537; assay type: functional
In short: (§2)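 MIC by serial twofold dilution in Mueller-Hinton agar. Agar surface or broth inoculated with a suitably diluted 18-24-h broth culture. Plates and broth tubes incubated at 37 °C for 17 h. MIC taken as the lowest concentration that inhibited visible growth.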

Staphylococcus aureus [11] = experiment: In vitro antibacterial activity against Staphylococcus aureus strain 9537 + 50% serum; assay type: functional
In short: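 Serial twofold dilution MIC with 50% human serum present. Mueller-Hinton agar or broth was inoculated with a suitably diluted 18-24-h broth culture and incubated at 37 °C for 17 h. The endpoint was the lowest concentration that stopped visible growth.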

Staphylococcus aureus [12] = experiment: In vitro antibacterial activity against Staphylococcus aureus strain 9606 (Penicillin resistant); assay type: functional; in short: as §2
Enterococcus faecalis = experiment: In vitro antibacterial activity against Streptococcus faecalis strain 20688; assay type: functional; in short: as §1
Streptococcus pneumoniae = experiment: In vitro antibacterial activity against Streptococcus pneumoniae strain 9585; assay type: functional; in short: as §1
Streptococcus pyogenes = experiment: In vitro antibacterial activity against Streptococcus pyogenes strain 9604; assay type: functional; in short: as §1
Providencia rettgeri [13] = experiment: In vitro antibacterial activity against Providencia rettgeri strain 21203

Structure (SMILES)	MIC (Enterobacter cloacae [1]) [µg/mL]	MIC (Enterobacter cloacae [2]) [µg/mL]	MIC (Escherichia coli [3]) [µg/mL]	MIC (Escherichia coli [4]) [µg/mL]	MIC (Klebsiella pneumoniae [5]) [µg/mL]	MIC (Klebsiella pneumoniae [6]) [µg/mL]	MIC (Morganella morganii) [µg/mL]	MIC (Proteus mirabilis [7]) [µg/mL]	MIC (Proteus mirabilis [8]) [µg/mL]	MIC (Providencia rettgeri [9]) [µg/mL]	MIC (Serratia marcescens) [µg/mL]	MIC (Staphylococcus aureus [10]) [µg/mL]	MIC (Staphylococcus aureus [11]) [µg/mL]	MIC (Staphylococcus aureus [12]) [µg/mL]	MIC (Enterococcus faecalis) [µg/mL]	MIC (Streptococcus pneumoniae) [µg/mL]	MIC (Streptococcus pyogenes) [µg/mL]	MIC (Providencia rettgeri [13]) [µg/mL]
COC(=O)/C=C1\SC2C(NC(=O)C(N)c3ccccc3)C(=O)N2C(C(=O)O)=C1C.O=C(O)C(F)(F)F (stereo unspecified)	> 125	> 125	> 125	> 125	> 125	> 125	> 125	> 125	> 125	> 125	> 125	1	32	> 125	63	0.13	0.025	–
CC(=O)OCC1=C(C(=O)O)N2C(=O)[C@@H](NC(=O)Cc3cccs3)[C@H]2SC1 [CEPHALOTHIN]	> 125	> 125	16 (≈ 40.4 µM)	32 (≈ 80.7 µM)	16 (≈ 40.4 µM)	> 125	> 125	8 (≈ 20.2 µM)	1 (≈ 2.52 µM)	–	> 125	0.06 (≈ 0.151 µM)	2	0.5 (≈ 1.26 µM)	32 (≈ 80.7 µM)	0.03 (≈ 0.0757 µM)	0.06 (≈ 0.151 µM)	63 (≈ 159 µM)
COC(=O)/C=C1\SC2C(NC(=O)Cc3cccs3)C(=O)N2C(C(=O)O)=C1COC(C)=O (stereo unspecified)	> 125	> 125	125 (≈ 268 µM)	> 125	> 125	63 (≈ 135 µM)	> 125	125 (≈ 268 µM)	125 (≈ 268 µM)	> 125	> 125	2 (≈ 4.29 µM)	63	2 (≈ 4.29 µM)	4 (≈ 8.57 µM)	0.13 (≈ 0.279 µM)	0.5 (≈ 1.07 µM)	–
COC(=O)/C=C1\SC2C(NC(=O)C(O)c3ccccc3)C(=O)N2C(C(=O)O)=C1C (stereo unspecified)	> 125	> 125	> 125	> 125	> 125	> 125	> 125	> 125	63 (≈ 151 µM)	> 125	> 125	0.5 (≈ 1.19 µM)	32	> 125	16 (≈ 38.2 µM)	0.25 (≈ 0.597 µM)	0.25 (≈ 0.597 µM)	–
COC(=O)/C=C1\SC2C(NC(=O)Cc3cccs3)C(=O)N2C(C(=O)O)=C1C (stereo unspecified)	> 125	> 125	63 (≈ 154 µM)	125 (≈ 306 µM)	125 (≈ 306 µM)	> 125	125 (≈ 306 µM)	32 (≈ 78.3 µM)	16 (≈ 39.2 µM)	63 (≈ 154 µM)	> 125	0.13 (≈ 0.318 µM)	63	2 (≈ 4.9 µM)	2 (≈ 4.9 µM)	0.25 (≈ 0.612 µM)	2 (≈ 4.9 µM)	–
CO/N=C(/C(=O)NC1C(=O)N2C(C(=O)O)=C(C)/C(=C/C(=O)OC)SC12)c1ccco1 (stereo unspecified)	63 (≈ 145 µM)	> 125	16 (≈ 36.7 µM)	63 (≈ 145 µM)	16 (≈ 36.7 µM)	> 125	63 (≈ 145 µM)	4 (≈ 9.19 µM)	4 (≈ 9.19 µM)	32 (≈ 73.5 µM)	> 125	2 (≈ 4.59 µM)	63	4 (≈ 9.19 µM)	32 (≈ 73.5 µM)	0.25 (≈ 0.574 µM)	0.25 (≈ 0.574 µM)	–
CO/N=C(/C(=O)NC1C(=O)N2C(C(=O)O)=C(C)/C(=C/C(=O)OC)SC12)c1csc(N)n1.O=C(O)C(F)(F)F (stereo unspecified)	> 125	> 125	2	2	16	32	> 125	16	2	32	> 125	2	125	4	63	0.016	0.016	–
COC(=O)/C=C1/SC2C(NC(=O)Cc3cccs3)C(=O)N2C(C(=O)O)=C1C (stereo unspecified)	> 125	> 125	125 (≈ 306 µM)	125 (≈ 306 µM)	> 125	> 125	16 (≈ 39.2 µM)	4 (≈ 9.79 µM)	32 (≈ 78.3 µM)	4 (≈ 9.79 µM)	4 (≈ 9.79 µM)	0.06 (≈ 0.147 µM)	63	1 (≈ 2.45 µM)	8 (≈ 19.6 µM)	0.5 (≈ 1.22 µM)	2 (≈ 4.9 µM)	–
